{
  "source": "ChEMBL document CHEMBL1153564",
  "about": "(Antimicrob Agents Chemother, 2008)",
  "key": {"Nakaseomyces glabratus [1]": {"test_system": "Nakaseomyces glabratus", "experiment": "Antifungal activity against Candida glabrata 5376 infected in neutropenic ICR/Swiss mouse candidiasis model assessed as reduction of […] in kidney at 20 mg/kg, ip administered 2 hrs postinfection as single dose measured after 96 hrs post dosing by time-kill assay", "assay_type": "functional, organism-based", "set-up": "dose 20 mg/kg", "summary_of_the_method": "(§1)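 Neutropenic mice were infected i.v. and 2 h later given a single i.p. dose (1.25, 5 or 20 mg/kg). Groups of three treated and three control mice were killed at intervals over 96 h, and kidney CFU were counted on SDA (limit 100 CFU/ml). The post-antifungal effect is t − c: the time for a 1 log10 CFU/kidney increase once serum levels fall below the MIC in treated mice, minus the same time in controls.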"}, "[2]": {"experiment": "AUC (0 to infinity) in serum of neutropenic ICR/Swiss mouse candidiasis model at 80 mg/kg, ip by reverse-phase high-pressure liquid chromatography", "assay_type": "ADME, organism-based", "set-up": "time infinity, dose 80 mg/kg, route intraperitoneal", "summary_of_the_method": "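Single ip dose in 0.2 ml to infected neutropenic mice. Serum from groups of three isoflurane-anaesthetised mice at 1, 4, 8, 12, 24 and 48 h, stored −80°C. Drug measured by reverse-phase HPLC with fluorescence detection against loratadine internal standard (calibration 10–50,000 ng/ml). Noncompartmental analysis; AUC by trapezoidal rule.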"}, "Nakaseomyces glabratus [3]": {"test_system": "Nakaseomyces glabratus", "experiment": "Antifungal activity against Candida glabrata 35315 infected in neutropenic ICR/Swiss mouse candidiasis model assessed as dose required to maintain […] burden of 1.83 +/- 0.54 log10CFU per kidney administered intraperitoneally every 24 hrs up to 4 days measured per 24 hrs", "assay_type": "functional"}, "Candida albicans [4]": {"test_system": "Candida albicans", "experiment": "Antifungal activity against Candida albicans K-1 infected in neutropenic ICR/Swiss mouse candidiasis model assessed as dose required for 1-log10 reduction in […] per kidney administered intraperitoneally every 48 hrs up to 4 days measured per 96 hrs", "assay_type": "functional", "summary_of_the_method": "(§2)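 Neutropenic mice were infected iv with C. albicans K-1 2 h before therapy. Total doses of 1.25, 5, 20, 80 and 320 mg/kg/96 h were split into 1, 2, 4 or 6 ip doses (q96h, q48h, q24h, q16h), three mice per regimen. Effect is the log10 CFU/kidney relative to untreated controls at 96 h. Static and 1-log doses were taken from a Hill model fit.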"}, "Nakaseomyces glabratus [5]": {"test_system": "Nakaseomyces glabratus", "experiment": "Antifungal activity against Candida glabrata 33609 infected in neutropenic ICR/Swiss mouse candidiasis model assessed as fungal count per kidney administered 2 hrs postinfection measured up to 48 hrs", "assay_type": "functional", "summary_of_the_method": "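Female ICR/Swiss mice (23–27 g) made neutropenic with cyclophosphamide s.c. (150 mg/kg day −4, 100 mg/kg day −1, 100 mg/kg day +2). Infected by tail vein with 0.1 ml inoculum (~6.1 log10 CFU/ml). Kidneys of untreated mice were homogenised and plated on SDA for 24 h at 35°C. Growth over 48 h is given as log10 CFU/kidney.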"}, "Nakaseomyces glabratus [6]": {"test_system": "Nakaseomyces glabratus", "experiment": "Antifungal activity against Candida glabrata 513 infected in neutropenic ICR/Swiss mouse candidiasis model assessed as dose required to maintain […] burden of 1.83 +/- 0.54 log10CFU per kidney administered intraperitoneally every 24 hrs up to 4 days measured per 24 hrs", "assay_type": "functional"}, "Nakaseomyces glabratus [7]": {"test_system": "Nakaseomyces glabratus", "experiment": "Antifungal activity against Candida glabrata 35315 assessed as partial growth inhibition after 24 hrs by CLSI end point method", "assay_type": "functional", "conditions": "Nakaseomyces glabratus, 35315, 24 h", "summary_of_the_method": "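Two end points were read against the drug-free control well: partial growth inhibition (the CLSI end point) and complete inhibition. Run in duplicate on four separate occasions; the value is the mean. Drug stock was made in DMSO and diluted in 0.9% NaCl.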"}, "Nakaseomyces glabratus [8]": {"test_system": "Nakaseomyces glabratus", "experiment": "Antifungal activity against Candida glabrata 33609 infected in neutropenic ICR/Swiss mouse candidiasis model assessed as dose required for 1-log10 reduction in […] per kidney administered intraperitoneally every 24 hrs up to 4 days measured per 24 hrs", "assay_type": "functional", "summary_of_the_method": "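Neutropenic mice (cyclophosphamide sc on days −4, −1 and +2) were infected iv 2 h before therapy. Five total doses from 0.078 to 20 mg/kg/24 h were given ip q24h for 4 days, three mice per regimen. Kidney CFU were measured at the end of therapy. Static and 1-log-kill doses were derived from a Hill sigmoid dose-effect fit.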"}, "Candida albicans [9]": {"test_system": "Candida albicans", "experiment": "Antifungal activity against Candida albicans K-1 infected in neutropenic ICR/Swiss mouse candidiasis model assessed as prolongation of fungal growth suppression at 5 mg/kg, ip administered 2 hrs postinfection as single dose by time-kill assay", "assay_type": "functional", "conditions": "route intraperitoneal", "summary_of_the_method": "(§3)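 Single ip dose (20, 5 or 1.25 mg/kg) given 2 h after iv infection of neutropenic mice with K-1. Three treated and three control mice were sampled at intervals over 96 h for kidney CFU. PAFE is the time for treated burden to rise 1 log10 after serum levels fall below MIC, minus the same time in controls. Free drug was taken as 1%.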"}, "Candida albicans [10]": {"test_system": "Candida albicans", "experiment": "Antifungal activity against Candida albicans K-1 infected in neutropenic ICR/Swiss mouse candidiasis model assessed as dose required to maintain […] of 3.90 +/- 0.15 log10CFU per kidney administered intraperitoneally every 24 hrs up to 4 days measured per 96 hrs", "assay_type": "functional", "summary_of_the_method": "as §2"}, "Mus musculus": {"test_system": "Mus musculus", "experiment": "Cmax in serum of neutropenic ICR/Swiss mouse candidiasis model at 5 mg/kg, ip up to 4 hrs by reverse-phase high-pressure liquid chromatography", "assay_type": "ADME, organism-based", "set-up": "dose 5 mg/kg, route intraperitoneal", "conditions": "in vivo", "summary_of_the_method": "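Infected neutropenic ICR/Swiss mice given single ip doses (5, 20 or 80 mg/kg; 0.2 ml); serum from three isoflurane-anaesthetised mice at 1, 4, 8, 12, 24 and 48 h, stored at −80°C, assayed by reverse-phase HPLC with fluorescence detection, loratadine internal standard, linear 10–50,000 ng/ml. Noncompartmental analysis; half-life by nonlinear least squares.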"}, "Candida tropicalis": {"test_system": "Candida tropicalis", "experiment": "Antifungal activity against Candida tropicalis 98-234 infected in neutropenic ICR/Swiss mouse candidiasis model assessed as dose required to maintain […] of 3.81 +/- 0.33 log10CFU per kidney administered intraperitoneally every 24 hrs up to 4 days measured per 24 hrs", "assay_type": "functional"}, "Nakaseomyces glabratus [11]": {"test_system": "Nakaseomyces glabratus", "experiment": "Antifungal activity against Candida glabrata 33609 assessed as complete growth inhibition after 24 hrs by CLSI end point method", "assay_type": "functional", "conditions": "Nakaseomyces glabratus, 33609, 24 h", "summary_of_the_method": "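CLSI M27-A2 broth dilution. Two end points read against the drug-free control well: partial inhibition (CLSI end point) and complete inhibition. Run in duplicate on four separate occasions; value is the mean. Drug stock in DMSO, diluted in 0.9% NaCl.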"}, "Candida albicans [12]": {"test_system": "Candida albicans", "experiment": "Antifungal activity against Candida albicans K-1 infected in neutropenic ICR/Swiss mouse candidiasis model assessed as suppression of fungal regrowth at 5 mg/kg, ip administered 2 hrs postinfection as single dose by time-kill assay", "assay_type": "functional, organism-based", "set-up": "dose 5 mg/kg", "summary_of_the_method": "as §3"}, "Nakaseomyces glabratus [13]": {"test_system": "Nakaseomyces glabratus", "experiment": "Antifungal activity against Candida glabrata 5376 infected in neutropenic ICR/Swiss mouse candidiasis model assessed as reduction of […] in kidney at 20 mg/kg, ip administered 2 hrs postinfection as single dose measured within 1 to 4 hrs post dosing by time-kill assay", "assay_type": "functional, organism-based", "set-up": "dose 20 mg/kg", "summary_of_the_method": "as §1"}, "Nakaseomyces glabratus [14]": {"test_system": "Nakaseomyces glabratus", "experiment": "Antifungal activity against Candida glabrata 5376 infected in neutropenic ICR/Swiss mouse candidiasis model assessed as dose required to maintain […] burden of 1.83 +/- 0.54 log10CFU per kidney administered intraperitoneally every 24 hrs up to 4 days measured per 24 hrs", "assay_type": "functional"}},
  "note": "The source made the active and inactive calls. The rule behind the calls is not given here. Starred links: 1 amine or outer side, 2 acyl side, 3 side chain; linkers in the order of their positions; H or OH if unused. Positions of bridges follow the written chain, without caps; N, C: chain ends. Non-standard residues stand in square brackets, D forms with d. Residues, ends and D or L forms follow the SMILES beside them. *: point of attachment. pTerphenylCO(4''-OnC5H11) = CCCCCOc1ccc(-c2ccc(-c3ccc(C(=O)*)cc3)cc2)cc1; Orn(4R-OH,5R-OH) = O=C([C@H](C[C@@H](O)[C@@H](O)N[*:3])N[*:1])[*:2]; hTyr(3S-OH,4S-OH) = N[C@H](C(=O)O)[C@H](O)[C@@H](O)c1ccc(O)cc1; Pro(3S-OH,4S-Me) = C[C@H]1CN[C@H](C(=O)O)[C@H]1O; Hyp = O=C(O)[C@@H]1C[C@@H](O)CN1",
  "data": [
    {"smiles": "CCCCCOc1ccc(-c2ccc(-c3ccc(C(=O)N[C@H]4C[C@@H](O)[C@@H](O)NC(=O)[C@@H]5[C@@H](O)[C@@H](C)CN5C(=O)[C@H]([C@@H](C)O)NC(=O)[C@H]([C@H](O)[C@@H](O)c5ccc(O)cc5)NC(=O)[C@@H]5C[C@@H](O)CN5C(=O)[C@H]([C@@H](C)O)NC4=O)cc3)cc2)cc1", "note": "[ANIDULAFUNGIN] ({pTerphenylCO(4''-OnC5H11)}-[Orn(4R-OH,5R-OH)]T[Hyp][hTyr(3S-OH,4S-OH)]T[Pro(3S-OH,4S-Me)]; lactam 1-C)", "values": [
      {"measurement": "Activity", "setting": "Nakaseomyces glabratus [1]", "result": "Active"},
      {"measurement": "AUC(0-inf)", "setting": "[2]", "result": 1980, "unit": "µg·h/mL"},
      {"measurement": "Activity", "setting": "Nakaseomyces glabratus [3]", "result": 6.4, "unit": "mg/kg"},
      {"measurement": "Activity", "setting": "Candida albicans [4]", "result": 9.19, "unit": "mg/kg"},
      {"measurement": "log10cfu", "setting": "Nakaseomyces glabratus [5]", "result": 2.37},
      {"measurement": "Activity", "setting": "Nakaseomyces glabratus [6]", "result": 2.45, "unit": "mg/kg"},
      {"measurement": "MIC", "setting": "Nakaseomyces glabratus [7]", "result": 0.25, "unit": "µg/mL"},
      {"measurement": "Activity", "setting": "Nakaseomyces glabratus [8]", "result": 4.21, "unit": "mg/kg"},
      {"measurement": "Activity", "setting": "Candida albicans [9]", "result": ">96", "unit": "h"},
      {"measurement": "Activity", "setting": "Candida albicans [10]", "result": 5, "unit": "mg/kg"},
      {"measurement": "Cmax", "setting": "Mus musculus", "result": 4300, "unit": "ng/mL"},
      {"measurement": "Activity", "setting": "Candida tropicalis", "result": 3.81, "unit": "mg/kg"},
      {"measurement": "MIC", "setting": "Nakaseomyces glabratus [11]", "result": 0.12, "unit": "µg/mL"},
      {"measurement": "Activity", "setting": "Candida albicans [12]", "result": "Active"},
      {"measurement": "Activity", "setting": "Nakaseomyces glabratus [13]", "result": "Active"},
      {"measurement": "Activity", "setting": "Nakaseomyces glabratus [14]", "result": 6.8, "unit": "mg/kg"}
    ]}
  ]
}
